Results on eight compounds are retold here after article PMC4422293 (Drug Design, Development and Therapy, 2015).

Data set [1] can be described thus: Surface plasmon resonance binding to immobilized 3-Lipid II. Summed up: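 SPR was run at 25°C on a Biacore T100. About 50 RU of farnesyl (3-isoprene) Lipid II was amine-coupled to a CM5 chip. Running buffer was 10 mM HEPES, 150 mM NaCl, 0.05% P20, pH 7.4 (±3 mM EDTA) with 10% DMSO. Screening injections were at 10 μM, with control-cell subtraction and 30 s regeneration in 50 mM NaOH. Kd came from binding isotherms, averaged over three assays.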

In data set [2] the test system is Acinetobacter baumannii BAA-1605. Nature of the data set: MIC by broth dilution. It counts as cell-based. As to conditions: BAA1605. (Dilution methods test growth across graded concentrations, often in twofold steps.)
Data set [3] deals with Acinetobacter baumannii ATCC 19606. Description: MIC by broth dilution. As to conditions: ATCC19606, Table 4, mean of three replicates. It counts as cell-based.
The subject of data set [4] is K. pneumoniae NR-15411 (KPC). Description: MIC by broth dilution. It counts as cell-based. As to conditions: Klebsiella pneumoniae.
Data set [5] concerns Klebsiella pneumoniae NR-15410 (KPC). Nature of the data set: MIC by broth dilution. It counts as cell-based.
For data set [6], the system named is Staphylococcus aureus 1094 (MRSA). Description: MIC by broth dilution. It counts as cell-based.
The subject of a further data set is P. aeruginosa ATCC 27853. Description: MIC by broth dilution. It counts as cell-based. As to conditions: Pseudomonas aeruginosa, ATCC27853.
Data set [7] relates to Enterobacter aerogenes ATCC 13048. Nature of the data set: MIC by broth dilution. The class given is cell-based. As to conditions: Klebsiella aerogenes, ATCC13048.
A short description of data set [8]: Cytotoxicity against mammalian cells. The class given is cell-based. As to conditions: human, HeLa cells (ATCC CCL-2.2). Summed up: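 HeLa cells (ATCC CCL-2.2) were exposed to the test compound for 72 h. CC50 is the concentration giving a half-maximal decrease in viability, averaged over two replicate assays.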
The subject of data set [9] is Enterococcus faecium EF1509 (VRE). Description: MIC by broth dilution. The class given is cell-based.
For data set [10], the system named is S. aureus HFH-30123 (MRSA). Nature of the data set: MIC by broth dilution. The class given is cell-based. As to conditions: Staphylococcus aureus.
For data set [11], the system named is Enterobacter cloacae ATCC 13047. Description: MIC by broth dilution. The class given is cell-based. As to conditions: ATCC13047.
Data set [12] relates to Pseudomonas aeruginosa X13273. Nature of the data set: MIC by broth dilution. The class given is cell-based.
The next data set relates to E. faecium F118 (VRE). Nature of the data set: MIC by broth dilution. It counts as cell-based. As to conditions: Enterococcus faecium.
Data set [13] concerns DNA, cell wall, protein, and lipid synthesis in S. aureus NCTC 8325. Nature of the data set: Macromolecular synthesis assays, all pathways. The class given is cell-based, Staphylococcus aureus.
For the next data set, the system named is S. aureus. Nature of the data set: Antibacterial activity / killing of S. aureus. The class given is cell-based. As to conditions: Staphylococcus aureus.
In data set [14] the test system is Staphylococcus aureus (VISA) ATCC 700699. Nature of the data set: MIC by broth dilution. The class given is cell-based. As to conditions: Table S2; unit not given.
The test system of data set [15] is Staphylococcus aureus (USA300) MRSA. Description: MIC by broth dilution. The class given is cell-based. As to conditions: Table S2; unit not given.
The next data set has as its system S. aureus (VISA) NRS22. Description: MIC by broth dilution. The class given is cell-based, Staphylococcus aureus. As to conditions: Table S2; unit not given.
Where [16] appears, read: read-out: Lipid II binding (Kd), Table 4, averages of three replicate assays.

Where two headings read alike, the source gives them in different places.

Consider `CCOc1ccc(-c2cc(C=CC=C3N(C)c4ccccc4C3(C)C)o[c+](-c3ccc(OCC)cc3)c2)cc1` [BAS00127537, 2,4-Bis-(4-ethoxy-phenyl)-6-[3-(1,3,3-trimethyl-1,3-dihydro-indol-2-ylidene)-propenyl]-pyranylium], for which the “reduction in Lipid II-binding affinity compared to BAS00127538” value in data set [1] (from Table 1) is recorded as ~ 15 fold.
`CN1/C(=C/C=C/c2cc(-c3ccccc3)cc(-c3ccccc3)[n+]2C)C(C)(C)c2ccccc21.F[B-](F)(F)F` [SF-5-219, 1-Methyl-2,4-diphenyl-6-((1E,3E)-3-(1,3,3-trimethylindolin-2-ylidene)prop-1-en-1-yl)pyridin-1-ium tetrafluoroborate]: the MIC in data set [2] was 8 µg/mL; in data set [3], 8 µg/mL; in data set [4] it was 32 µg/mL; in data set [5], 32 µg/mL; in data set [6], 1 µg/mL; against P. aeruginosa ATCC 27853, not below 32 µg/mL. The MIC in data set [7] was 32 µg/mL; in data set [9] it was 0.5 µg/mL; in data set [10] it was 1 µg/mL; in data set [11], not below 32 µg/mL; in data set [12], not below 32 µg/mL; with E. faecium F118 (VRE) it was 5 µg/mL. Besides, the Kd in [1] (setting [16]) is 7.4 ± 3.08 µM. The compound further yielded a CC50 at 72 h in data set [8] of 0.25 µg/mL.
Take `CC(C)[n+]1c(/C=C/C=C2/N(C)c3ccccc3C2(C)C)cc(-c2ccccc2)cc1-c1ccccc1.F[B-](F)(F)F` [SF-5-330, 1-Isopropyl-2,4-diphenyl-6-((1E,3E)-3-(1,3,3-trimethylindolin-2-ylidene)prop-1-en-1-yl)pyridin-1-ium tetrafluoroborate]: the MIC in data set [2] came to 8 µg/mL; in data set [3], 8 µg/mL; in data set [4] it was 25.4 µg/mL; in data set [5] it was 10 µg/mL; against S. aureus, 1 µg/mL; in data set [6], 1 µg/mL. Besides, the MIC against P. aeruginosa ATCC 27853 worked out at 8 µg/mL; in [7] it was 8 µg/mL; in [9] it was 0.5 µg/mL; in data set [10], 1 µg/mL; in [11] it was 16 µg/mL; in data set [12] it was 4 µg/mL. In addition, the MIC against E. faecium F118 (VRE) is 5 µg/mL. Further, the “inhibition of macromolecular synthesis pathways” value in data set [13] is reported as “inhibited all pathways at low concentrations”. In data set [1] (setting [16]), the Kd worked out at 0.54 ± 0.16 µM. Moreover, the cytotoxic concentration (CC50) at 72 h in data set [8] was determined as 0.33 µg/mL.
For `CC(C)C[n+]1c(/C=C/C=C2/N(C)c3ccccc3C2(C)C)cc(-c2ccccc2)cc1-c1ccccc1.F[B-](F)(F)F` [SF-5-331, 1-Isobutyl-2,4-diphenyl-6-((1E,3E)-3-(1,3,3-trimethylindolin-2-ylidene)prop-1-en-1-yl)pyridin-1-ium tetrafluoroborate], the MIC in data set [2] was 8 µg/mL; in data set [3], 8 µg/mL; in data set [4], 32 µg/mL; in [5] it was 16 µg/mL; against S. aureus, 1 µg/mL; in [6], 1 µg/mL. Moreover, the MIC was 32 µg/mL against P. aeruginosa ATCC 27853; 32 µg/mL in data set [7]; 0.5 µg/mL in [9]; 1 µg/mL in data set [10]; 32 µg/mL in data set [11]; 8 µg/mL in data set [12]. In the data set with E. faecium F118 (VRE), this compound registered an MIC of 2 µg/mL. Moreover, in data set [13], the “inhibition of macromolecular synthesis pathways” value is “inhibited all pathways at low concentrations”. Further, the Kd in [1] (setting [16]) was determined as 0.34 ± 0.24 µM. Further, in [8], the CC50 at 72 h was determined as 0.26 µg/mL.
Regarding `CN1/C(=C/C=C/c2cc(-c3ccccc3)cc(-c3ccccc3)[n+]2CCO)C(C)(C)c2ccccc21.F[B-](F)(F)F` [SF-5-332, 1-(2-Hydroxyethyl)-2,4-diphenyl-6-((1E,3E)-3-(1,3,3-trimethylindolin-2-ylidene)prop-1-en-1-yl)pyridin-1-ium tetrafluoroborate], the MIC in [2] is 20.2 µg/mL; in data set [3], 20.2 µg/mL; in data set [4] it was not below 32 µg/mL; in data set [5] it was not below 32 µg/mL; in data set [6], 1 µg/mL; in the data set with P. aeruginosa ATCC 27853, not below 32 µg/mL. Further, the MIC in [7] was not below 32 µg/mL; in data set [9], 1 µg/mL; in data set [10], 1 µg/mL; in [11], not below 32 µg/mL; in data set [12] it was not below 32 µg/mL; in the data set with E. faecium F118 (VRE), 8 µg/mL. Further, the Kd in [1] (setting [16]) turned out to be 4.4 ± 3.02 µM. The CC50 at 72 h in data set [8] is 0.8 µg/mL.
In the case of `CN(C)CC[n+]1c(/C=C/C=C2/N(C)c3ccccc3C2(C)C)cc(-c2ccccc2)cc1-c1ccccc1.F[B-](F)(F)F` [SF-5-334, 1-(2-(Dimethylamino)ethyl)-2,4-diphenyl-6-((1E,3E)-3-(1,3,3-trimethylindolin-2-ylidene)prop-1-en-1-yl) pyridin-1-ium tetrafluoroborate], the MIC is 32 µg/mL in [2]; 32 µg/mL in data set [3]; not below 32 µg/mL in [4]; not below 32 µg/mL in data set [5]; 16 µg/mL in data set [6]; not below 32 µg/mL in the data set on P. aeruginosa ATCC 27853. In addition, the MIC is not below 32 µg/mL in data set [7]; 8 µg/mL in data set [9]; 16 µg/mL in [10]; not below 32 µg/mL in [11]; not below 32 µg/mL in data set [12]; 32 µg/mL with E. faecium F118 (VRE). For the same compound, in data set [1] (setting [16]), the Kd is 1.9 ± 0.86 µM. The compound further returned a CC50 at 72 h in data set [8] of 2.25 µg/mL.
For the compound `CN[C@H](CC(C)C)C(=O)N[C@H]1C(=O)N[C@@H](CC(N)=O)C(=O)N[C@H]2C(=O)N[C@H]3C(=O)N[C@H](C(=O)N[C@H](C(=O)O)c4cc(O)cc(O)c4-c4cc3ccc4O)[C@H](O)c3ccc(c(Cl)c3)Oc3cc2cc(c3O[C@@H]2O[C@H](CO)[C@@H](O)[C@H](O)[C@H]2O[C@H]2C[C@](C)(N)[C@H](O)[C@H](C)O2)Oc2ccc(cc2Cl)[C@H]1O` [Vancomycin], the “Antibacterial activity (MIC)” value in data set [14] was 8; in data set [15], not above 0.5; with S. aureus (VISA) NRS22, 8.
With `Cc1cc(-c2ccccc2)cc(-c2ccccc2)[n+]1C` [Z56760026, 1,2-Dimethyl-4,6-diphenylpyridin-1-ium], the Kd in data set [1] (read-out: Lipid II binding Kd) was determined as 37 µM.

As a reminder, the MIC is the smallest concentration in the dilution series that meets the test's criterion for growth inhibition. Lower therefore signals greater potency. Broadly, the Kd is the equilibrium constant for the complex coming apart. One may read the CC50 as the concentration giving 50% cytotoxicity. A high value points to lower toxicity to the cells.
